Where “and” joins values, the source holds several entries; their conditions need not be identical. Identical values can stand only once. Entries after “also recorded” stand apart in the source; their conditions may differ. Starred links: 1 amine or outer side, 2 acyl side, 3 side chain; linkers in the order of their positions; H or OH if unused. Positions of bridges follow the written chain, without caps; N, C: chain ends. Non-standard residues stand in square brackets, D forms with d. Ala(13C3,15N) = 13C3,15N-labelled alanine, [13CH3][13C@H]([15NH][*:1])[13C](=O)[*:2]

Data set [1] addresses T1, GRP78-NBD (Homo sapiens, UniProt P11021). Briefly: SEC-SAXS of GRP78-NBD and its complexes with CDNF or C-CDNF. The class given is binding. The essentials: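 Recombinant human proteins expressed in E. coli: CDNF in T7 Shuffle Express (to keep disulfides), GRP78-NBD in BL21 Star (DE3). In-line SEC-SAXS used 10 μl at ~10 mg/ml on Superdex 200 Increase at 0.35 ml/min and 20 °C, in PBS pH 7.2 with 1.5% glycerol. Data were collected at EMBL P12 (Pilatus 6M) in a 1 mm quartz capillary.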

In another data set the test system is nucleus-localized ATF4. Briefly: UPR marker nucleus-localized ATF4 in TH-positive neurons after MPP+ injury. The settings on record: for UPR modulating effect on PERK/ATF4 pathway: compared to wild-type C-CDNF. It is filed as cell-based, rat. The method in brief:
(§1)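 Rat primary mesencephalic neurons were pretreated with test compound (PBS stock diluted in medium) from 4 h before injury. They were then exposed on DIV6 to 4 µM MPP+ for 48 h, six wells per condition. Fixed cells were double-stained for TH plus phospho-IRE1α, ATF4 or ATF6, with Hoechst nuclear counterstain. Twenty 10x images per well were analysed automatically for TH/phospho-IRE1α overlap or stained nuclei in TH+ cells. Results are % vs control; one-way ANOVA with Dunnett's test.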

The subject of the next data set is nucleus-localized ATF6. The data set can be described thus: UPR marker nucleus-localized ATF6 in TH-positive neurons after MPP+ injury. The class given is cell-based, rat. The essentials:
as §1

For the next data set, the system named is phosphorylated IRE1α. The data set can be described thus: UPR marker phospho-IRE1α in TH-positive neurons after MPP+ injury. It is filed as cell-based, rat. Conditions: for UPR modulating effect on IRE1α pathway: compared to wild-type C-CDNF. The method in brief:
as §1

The test system of data set [2] is GRP78-NBD. The settings on record: crystal structure; cited from earlier work.
Data set [3] has as its target T1, GRP78-NBD. The data set can be described thus: 2D 1H-13C HSQC NMR titration of 13C/15N-Ala labeled C-CDNF with GRP78-NBD. It is filed as binding. Conditions: GRP78-NBD 0-65 µM.
In data set [4] the test system is α-synuclein (aSyn) aggregates in dopamine neurons. The data set can be described thus: α-synuclein. It is filed as cell-based, rat. The essentials: (§2)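 Rat primary mesencephalic neurons were used. On DIV6, medium (Neurobasal, B27, BDNF, GDNF) was replaced with medium containing 4 µM MPP+ for 48 h. Test compound, from PBS stocks diluted in medium, was added 4 h before MPP+. Six wells per condition; fixed, then immunostained for TH and α-synuclein. Twenty 10x images per well, automated count of TH+ neurons and TH/aSyn overlap area. Reported as % of untreated control; one-way ANOVA with Dunnett's test.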

The subject of data set [5] is TH-positive dopamine neurons (rat primary mesencephalic neurons). The class given is cell-based. The settings on record: for neuroprotective activity: any of the tested concentrations. The method in brief:
as §2

In data set [6] the target is T1, GRP78-NBD. The data set can be described thus: Spectral shift binding assay. The settings on record: ligand up to 100 μM; 25 °C. The essentials: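 Tag-free GRP78-NBD (His-tagged, expressed in E. coli BL21 Star (DE3), cobalt-affinity purified, TEV-cleaved, SEC-polished) labelled with NT-650-NHS, held at 10 nM. Ligand serial dilutions were made in PBS pH 7.2 with 0.05% Tween 20, giving 100 μM to 3.05 nM final. Read on Monolith X at 25 °C, 100% LED, as the 670/650 nm ratio. Amplitude is the unbound-to-bound plateau difference.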

The mark [7] stands for this setting: MPP+ injury, 4 µM, 48 h, p < 0.0001 vs control.
The mark [8] stands for this setting: SEC-SAXS, PBS pH 7.2, 1.5% glycerol, 20 °C.

T1 sequence (P11021 26-382): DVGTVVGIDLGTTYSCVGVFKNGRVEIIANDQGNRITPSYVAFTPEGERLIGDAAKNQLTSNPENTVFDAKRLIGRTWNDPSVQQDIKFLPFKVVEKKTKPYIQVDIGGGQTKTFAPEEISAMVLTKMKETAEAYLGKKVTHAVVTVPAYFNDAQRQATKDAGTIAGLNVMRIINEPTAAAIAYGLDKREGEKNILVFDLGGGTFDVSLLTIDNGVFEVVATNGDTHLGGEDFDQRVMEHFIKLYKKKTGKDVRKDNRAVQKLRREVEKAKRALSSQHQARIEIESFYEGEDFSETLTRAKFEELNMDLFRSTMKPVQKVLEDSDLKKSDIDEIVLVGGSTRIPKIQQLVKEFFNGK

In the case of “CDNF: Cerebral dopamine neurotrophic factor, CDNFWT (aa 25-187), expressed in E. coli”, the “complex formation with GRP78-NBD” value with GRP78-NBD [1] (shift of SEC-SAXS elution peak to earlier elution, excess ligand) is on record as “formed a complex with GRP78-NBD”.
`C[n+]1ccc(-c2ccccc2)cc1` [MPP^+, 1-methyl-4-phenyl-pyrididium, reference compound]: in the data set with nucleus-localized ATF4 (setting [7]), the “increase of nucleus-localized ATF4 from control cells” value is reported as 42.1 ± 6.1. Moreover, in the data set on nucleus-localized ATF6 (setting [7]), the “increase of nucleus-localized ATF6 from control cells” value is on record as 79.5 ± 6.2. In addition, in the data set with phosphorylated IRE1α (setting [7]), the “increase of S724 phosphorylated IRE1α from control cells” value worked out at 81.0 ± 5.0%.
For “GRP78-NBD: nucleotide-binding domain of GRP78 (aa 26-382), expressed in E. coli”, in the data set with GRP78-NBD [1] (setting [8]), the “Dmax (PDDF/P(r) analysis)” value is 6.5 nm and 6.5 ± 0.2 nm; the “Rg (Guinier Analysis)” value is 2.2 nm and 2.2 ± 0.1 nm. Further, the “Envelope volume (ab initio modeling, Dammif)” value with GRP78-NBD [1] (from SEC-SAXS data) was determined as 83 nm^3.

B1: MANF: mesencephalic astrocyte-derived neurotrophic factor (protein, UniProt P55145 25-182, looked up)
Mesencephalic …: LRPGDCEVCISYLGRFYQDLKDRDVTFSPATIENELIKFCREARGKENRLCYYIGATDDAATKIINEVSKPLAHHIPVEKICEKLKKKDSQICELKYDKQIDLSTVDLKKLRVKELKKILDDWGETCKGCAEKSDYIRKINELMPKYAPKAASARTDL
As for B1, the “binding to GRP78 nucleotide-binding domain” value in the data set with GRP78-NBD [2] is “binds to the regulatory, nucleotide-binding domain of GRP78 via its C-terminal domain”.

B2: ^13C/^15N-Ala-labeled C-CDNF: C-CDNF with labeled alanine residues A135, A145, A162, A175, A179, A180 (peptide)
peptide: KYEKTLDL[Ala(13C3,15N)]SVDLRKMRV[Ala(13C3,15N)]ELKQILHSWGEECRAC[Ala(13C3,15N)]EKTDYVNLIQEL[Ala(13C3,15N)]PKY[Ala(13C3,15N)][Ala(13C3,15N)]THPKTEL
modifications: disulfide 32-35
As to B2, the “effect of GRP78-NBD titration on Ala methyl groups” value with GRP78-NBD [3] is “The three well-resolved methyl groups of A145, A162 and A175 are clearly affected; also recorded: A179 and A180 do not display any clear effects”.

B3: C-CDNF-MT1 (protein)
peptide: KYEKTLDLASVDLRKMRVAELKQILHSWGEECRACAAATDYVNLIQELAPKYAATHPKTEL
modifications: disulfide 32-35
Turning to B3, the “UPR modulating effect on PERK/ATF4 pathway” value in the data set on nucleus-localized ATF4 is listed as “nearly completely lost the UPR modulating effect”. Moreover, the “maximal reduction of aSyn aggregation from MPP+ model effect” value in [4] (maximal effect over tested concentrations (5-500 nM), p = 0.4382) was found to be 21.2 ± 5.9%. In addition, the “neuroprotective activity” value in [5] (MPP+ 48 h) is on record as “did not show any neuroprotective activity”. The “maximal increase of dopamine neuron survival from MPP+ model effect” value in [5] (maximal effect over tested concentrations (5-500 nM), p = 0.9771) is on record as 13.6 ± 6.7%. The “binding to GRP78-NBD (spectral shift), in words” value with GRP78-NBD [6] is on record as “do not bind to GRP78-NBD”. In addition, in the data set with phosphorylated IRE1α, the “UPR modulating effect on IRE1α pathway” value is “nearly completely lost the UPR modulating effect”.

B4: C-CDNF-MT2: C-CDNF mutant E156/157/163A (peptide)
peptide: KYEKTLDLASVDLRKMRVAELKQILHSWGAACRACAAKTDYVNLIQELAPKYAATHPKTEL
modifications: disulfide 32-35
Take B4: the “UPR modulating effect on PERK/ATF4 pathway” value in the data set with nucleus-localized ATF4 was “nearly completely lost the UPR modulating effect”. In data set [4] (all three tested concentrations, compared to wild-type C-CDNF), the “activity in neuroprotection or aSyn aggregation” value is recorded as “very low activity in neuroprotection or aSyn aggregation”. Besides, the “neuroprotective activity” value in data set [5] (MPP+ 48 h) was “did not show any neuroprotective activity”. Besides, the “binding to GRP78-NBD (spectral shift), in words” value with GRP78-NBD [6] is “do not bind to GRP78-NBD”. Besides, in the data set with phosphorylated IRE1α, the “UPR modulating effect on IRE1α pathway” value is listed as “nearly completely lost the UPR modulating effect”.

B5: C-CDNF-MT3 (protein)
chain: KYEKTLDLASVDLRKMRVAELKQILHSWGEECAACAEATDYVNLIQELAPKYAATHPKTEL
modifications: disulfide 32-35
With B5, in the data set on nucleus-localized ATF4 (500 nM, p = 0.0498), the “decrease in nuclear ATF4” value is listed as 55.3 ± 8.2%. The “reduction in aSyn aggregation, change from MPP+ model effect” value in [4] (500 nM, MPP+ 48 h, p = 0.0073) was −42.1 ± 7.7%. Besides, in the data set on nucleus-localized ATF6 (5-500 nM), the “ATF6 pathway modulating activity” value was “dose-dependent effect”. Further, the “increase of dopamine neuron survival from MPP+ model effect” value in [5] (500 nM, MPP+ 48 h, p = 0.0878) was found to be 40.3 ± 8.4%. Besides, the “neuroprotective activity” value in [5] (MPP+ 48 h) was “reduced potency in the neuroprotection assay”. Also, in the data set with GRP78-NBD [6], the “binding to GRP78-NBD (spectral shift), in words” value is “impaired binding to GRP78-NBD; also recorded: weak binding to GRP78-NBD”. The “decrease in phospho-IRE1α” value in the data set with phosphorylated IRE1α (500 nM, p = 0.0003) came out at 67.2 ± 6.0%. For the same molecule, the “UPR modulating activity” value in the data set with phosphorylated IRE1α (5 and 50 nM) is reported as “loss of UPR modulating activity”.

Values taken from article PMC11408689 (Nature Communications, 2024).
